Experimental data as given in ChEMBL document CHEMBL3804828, “2,4,6-Triaminopyrimidine as a Novel Hinge Binder in a Series of PI3Kδ Selective Inhibitors” (J Med Chem, 2016).

What was measured:
Homo sapiens [1] = species on record: Homo sapiens; assay: Selectivity ratio of IC50 for human full length PI3Kalpha catalytic subunit/p85alpha to IC50 for human full length PI3Kdelta catalytic subunit/p85alpha
In short: (§1)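 Ratio calculated from the isoform-specific PI3K IC50 values, with enzyme assays run in quadruplicate.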

Homo sapiens [2] = species on record: Homo sapiens; assay: Selectivity ratio of IC50 for human recombinant PI3Kbeta to IC50 for human full length PI3Kdelta catalytic subunit/p85alpha; in short: as §1
[3] = target: PI3-kinase p110-delta/p85-alpha (Homo sapiens, UniProt O00329); assay: Inhibition human full length PI3Kdelta catalytic subunit/p85alpha assessed as formation of PIP3 after 30 mins by europium labeled GRP-based TR-FRET assay; assay type: protein-complex assay
PI3-kinase p110-delta/p85-alpha, sequence (P27986 whole entry): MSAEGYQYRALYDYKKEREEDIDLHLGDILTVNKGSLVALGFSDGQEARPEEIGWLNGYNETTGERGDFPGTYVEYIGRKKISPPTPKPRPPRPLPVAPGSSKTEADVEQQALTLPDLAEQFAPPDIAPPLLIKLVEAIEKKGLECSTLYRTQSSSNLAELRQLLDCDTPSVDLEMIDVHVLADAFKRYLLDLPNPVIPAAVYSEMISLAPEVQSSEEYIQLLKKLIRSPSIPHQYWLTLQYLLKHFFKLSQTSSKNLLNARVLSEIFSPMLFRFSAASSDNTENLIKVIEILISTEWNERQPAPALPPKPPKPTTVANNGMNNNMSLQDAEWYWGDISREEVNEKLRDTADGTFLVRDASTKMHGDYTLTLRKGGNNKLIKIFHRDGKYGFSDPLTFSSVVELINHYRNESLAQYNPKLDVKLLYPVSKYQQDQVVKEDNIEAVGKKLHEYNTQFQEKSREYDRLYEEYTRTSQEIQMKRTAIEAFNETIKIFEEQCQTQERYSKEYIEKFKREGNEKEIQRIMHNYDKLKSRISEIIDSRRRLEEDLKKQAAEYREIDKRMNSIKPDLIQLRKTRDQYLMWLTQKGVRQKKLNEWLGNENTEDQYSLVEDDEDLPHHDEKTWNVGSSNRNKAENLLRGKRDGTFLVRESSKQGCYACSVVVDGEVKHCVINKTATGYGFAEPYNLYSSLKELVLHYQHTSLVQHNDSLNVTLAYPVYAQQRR
PI3-kinase p110-delta/p85-alpha, sequence (O00329 whole entry): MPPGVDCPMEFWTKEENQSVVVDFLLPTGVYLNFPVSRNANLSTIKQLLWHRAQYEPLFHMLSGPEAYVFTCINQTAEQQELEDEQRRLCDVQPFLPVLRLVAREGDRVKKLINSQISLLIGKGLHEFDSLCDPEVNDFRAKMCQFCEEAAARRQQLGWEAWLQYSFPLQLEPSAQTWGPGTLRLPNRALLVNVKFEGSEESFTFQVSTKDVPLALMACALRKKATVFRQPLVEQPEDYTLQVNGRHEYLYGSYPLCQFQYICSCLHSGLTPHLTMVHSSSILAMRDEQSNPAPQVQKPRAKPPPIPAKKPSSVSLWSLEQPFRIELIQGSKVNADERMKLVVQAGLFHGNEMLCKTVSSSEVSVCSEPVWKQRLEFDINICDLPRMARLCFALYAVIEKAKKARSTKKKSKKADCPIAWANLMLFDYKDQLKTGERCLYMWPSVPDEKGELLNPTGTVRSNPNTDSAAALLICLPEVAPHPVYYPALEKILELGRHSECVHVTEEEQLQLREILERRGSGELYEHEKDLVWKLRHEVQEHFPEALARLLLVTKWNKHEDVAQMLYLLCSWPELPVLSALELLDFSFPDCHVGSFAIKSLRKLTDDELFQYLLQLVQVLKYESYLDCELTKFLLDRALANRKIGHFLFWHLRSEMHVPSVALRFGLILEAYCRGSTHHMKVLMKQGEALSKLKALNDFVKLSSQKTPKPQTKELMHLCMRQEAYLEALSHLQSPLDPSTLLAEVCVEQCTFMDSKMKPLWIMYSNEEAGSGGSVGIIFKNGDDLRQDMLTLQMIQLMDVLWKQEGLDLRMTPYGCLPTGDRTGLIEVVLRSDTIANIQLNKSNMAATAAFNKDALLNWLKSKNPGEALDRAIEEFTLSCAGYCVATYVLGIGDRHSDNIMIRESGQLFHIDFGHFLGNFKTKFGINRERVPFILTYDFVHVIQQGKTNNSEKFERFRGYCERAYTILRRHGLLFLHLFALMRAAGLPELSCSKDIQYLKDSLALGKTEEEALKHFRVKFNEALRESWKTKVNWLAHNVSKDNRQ

Homo sapiens [4] = species on record: Homo sapiens; assay: Selectivity ratio of IC50 for human full length PI3Kgamma to IC50 for human full length PI3Kdelta catalytic subunit/p85alpha; in short: as §1
[5] = Clearance in human hepatocytes at 1 uM by LC/MS/MS analysis; assay type: ADME, cell-based, Hepatocyte
In short: (§2)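 Human hepatocytes, incubated with and without the aldehyde oxidase inhibitor raloxifene; predicted clearance calculated from turnover.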

Hepatocyte = assay: Clearance in human hepatocytes at 1 uM by LC/MS/MS in presence of aldehyde oxidase inhibitor raloxifene; assay type: ADME, cell-based; in short: as §2

| Compound | Ratio IC50 (Homo sapiens [1]) | Ratio IC50 (Homo sapiens [2]) | IC50 [3] | Ratio IC50 (Homo sapiens [4]) | CLhep predicted at 1 µM [5] | CLH (Hepatocyte) |
| --- | --- | --- | --- | --- | --- | --- |
| C[C@H](Nc1ncnc(N)c1C#Cc1cccnn1)c1nc2cccc(Cl)c2c(=O)n1-c1ccccc1 | > 42 | 30 | 240 nM | > 42 | – | – |
| C[C@H](Nc1ncncc1C#N)c1nc2cccc(Cl)c2c(=O)n1-c1ccccc1 | 1200 | 460 | 8 nM | 370 | – | – |
| C[C@H](Nc1nc(N)nc(N)c1C#N)c1nc2cccc(Cl)c2c(=O)n1-c1cc(F)cc(F)c1 | 2600 | 520 | 0.47 nM | 110 | 13.5 mL/min/kg | – |
| C[C@H](Nc1nc(N)nc(N)c1C#N)c1nc2cccc(Cl)c2c(=O)n1-c1ccccc1 | 2200 | 80 | 0.1 nM | 60 | 3.5 mL/min/kg | 1.7 mL/min/kg |
| C[C@H](Nc1ncnc(N)c1C(N)=O)c1nc2cccc(Cl)c2c(=O)n1-c1ccccc1 | 860 | 310 | 11 nM | 310 | 4.5 mL/min/kg | 1.3 mL/min/kg |
| [2H]c1nc(N)c(C#N)c(N[C@@H](C)c2nc3cccc(Cl)c3c(=O)n2-c2ccccc2)n1 | – | – | 1.2 nM | – | 8.33 mL/min/kg | 1.7 mL/min/kg |
| C[C@H](Nc1nc(N)nc(N)c1C#N)c1nc2cccc(Cl)c2c(=O)n1-c1cccc(F)c1 | 3100 | 550 | 0.15 nM | 90 | – | – |
| C[C@H](Nc1nc(N)nc(N)c1C#N)c1nc2c(F)cccc2c(=O)n1-c1cc(F)cc(F)c1 | 810 | 920 | 3.5 nM | 130 | 8.83 mL/min/kg | – |
| C[C@H](Nc1ncnc(N)c1C#Cc1cnccn1)c1nc2cccc(Cl)c2c(=O)n1-c1ccccc1 | 3200 | 52 | 0.4 nM | 512 | – | – |
| C[C@H](Nc1nc(N)nc(N)c1C#N)c1nc2ccc(F)c(Cl)c2c(=O)n1-c1cc(F)cc(F)c1 | 780 | 470 | 2.9 nM | 74 | 6.5 mL/min/kg | – |
| C[C@H](Nc1nc(N)nc(N)c1C#N)c1nc2cccc(Cl)c2c(=O)n1-c1cc(Cl)cc(C(F)F)c1 | 850 | 220 | 1.5 nM | 220 | – | – |
| C[C@H](Nc1nc(N)nc(N)c1C#N)c1nc2cccc(Cl)c2c(=O)n1-c1ccc(F)cc1 | 64 | 4 | 2 nM | 2 | – | – |
| COc1c(N)ncnc1N[C@@H](C)c1nc2cccc(Cl)c2c(=O)n1-c1ccccc1 | > 251 | > 251 | 39 nM | > 251 | – | – |
| C[C@H](Nc1ncnc(N)c1C#Cc1cn[nH]c1)c1nc2cccc(Cl)c2c(=O)n1-c1ccccc1 | 1500 | 260 | 0.3 nM | 230 | – | – |
| C[C@H](Nc1ncnc(N)c1C#Cc1ccccc1)c1nc2cccc(Cl)c2c(=O)n1-c1ccccc1 | 1600 | 120 | 0.3 nM | 320 | – | – |
| C[C@H](Nc1nc(N)nc(N)c1C#N)c1nc2ccccc2c(=O)n1-c1cc(F)cc(F)c1 | 530 | 290 | 15 nM | 75 | 2.83 mL/min/kg | – |
| C[C@H](Nc1nc(N)nc(N)c1C#N)c1nc2cccc(Cl)c2c(=O)n1-c1cccc(CC(F)F)c1 | 1400 | 230 | 1.6 nM | 120 | – | – |
| C[C@H](Nc1ccncn1)c1nc2cccc(Cl)c2c(=O)n1-c1ccccc1 | > 6 | > 6 | 1700 nM | > 6 | – | – |
| C[C@H](Nc1nc(Cl)nc(N)c1C#N)c1nc2cccc(Cl)c2c(=O)n1-c1ccccc1 | 720 | 180 | 4.3 nM | 37 | 9.83 mL/min/kg | – |

| Compound | Ratio IC50 (Homo sapiens [1]) | Ratio IC50 (Homo sapiens [2]) | IC50 [3] | Ratio IC50 (Homo sapiens [4]) | CLhep predicted at 1 µM [5] | CLH (Hepatocyte) |
| --- | --- | --- | --- | --- | --- | --- |
| C[C@H](Nc1nc(N)nc(N)c1C#N)c1nc2cccc(Cl)c2c(=O)n1-c1cc(C#N)cc(C#N)c1 | > 68 | > 68 | 150 nM | > 68 | – | – |
| C[C@H](Nc1nc(N)nc(N)c1C#N)c1nc2cccc(Cl)c2c(=O)n1-c1cccc(C(F)(F)F)c1 | 1100 | 230 | 3.6 nM | 57 | – | – |
| C[C@H](Nc1nc(N)nc(N)c1C#N)c1nc2cccc(Cl)c2c(=O)n1-c1cccc(Cl)c1 | 530 | 140 | 0.45 nM | 70 | – | – |
| C[C@H](Nc1nc(N)nc(N)c1C#N)c1nc2c(C#N)cccc2c(=O)n1-c1cc(F)cc(F)c1 | 1700 | 1200 | 5.9 nM | 800 | 8.33 mL/min/kg | – |
| C[C@H](Nc1nc(N)nc(N)c1Cl)c1nc2cccc(Cl)c2c(=O)n1-c1ccccc1 | 2700 | 370 | 0.9 nM | 200 | 10.8 mL/min/kg | – |
| Cc1nc(N)nc(N[C@@H](C)c2nc3cccc(Cl)c3c(=O)n2-c2ccccc2)c1C#N | 1900 | 100 | 0.13 nM | 40 | 17.5 mL/min/kg | – |
| C#Cc1c(N)ncnc1N[C@@H](C)c1nc2cccc(Cl)c2c(=O)n1-c1ccccc1 | 9700 | 490 | 0.1 nM | 1900 | 11 mL/min/kg | – |
| C[C@H](Nc1ccnc(N)c1C#N)c1nc2cccc(Cl)c2c(=O)n1-c1ccccc1 | > 340 | > 340 | 30 nM | > 340 | – | – |
| C[C@H](Nc1nc(N)nc(N)c1C#N)c1nc2ccc(F)cc2c(=O)n1-c1cc(F)cc(F)c1 | 600 | 520 | 4.8 nM | 160 | 4.83 mL/min/kg | – |
| COc1cccc(-n2c([C@H](C)Nc3nc(N)nc(N)c3C#N)nc3cccc(Cl)c3c2=O)c1 | 1100 | 330 | 0.9 nM | 70 | – | – |
| C[C@H](Nc1cc(N)ncn1)c1nc2cccc(Cl)c2c(=O)n1-c1ccccc1 | > 100 | > 100 | 99 nM | > 100 | – | – |
| C[C@H](Nc1nc(N)ncc1C#N)c1nc2cccc(Cl)c2c(=O)n1-c1ccccc1 | 530 | 170 | 2.5 nM | 15 | – | – |
| C[C@H](Nc1nc(N)nc(N)c1C#N)c1nc2cccc(Cl)c2c(=O)n1-c1cccc(C(F)F)c1 | 1800 | 190 | 0.54 nM | 210 | – | – |
| C[C@H](Nc1nc(N)nc(Cl)c1C#N)c1nc2cccc(Cl)c2c(=O)n1-c1ccccc1 | 530 | 100 | 1 nM | 25 | 13.7 mL/min/kg | – |
| C[C@H](Nc1ncnc(N)c1C#Cc1cccnc1)c1nc2cccc(Cl)c2c(=O)n1-c1ccccc1 | 620 | 240 | 0.5 nM | 100 | – | – |
| C[C@H](Nc1ncnc(N)c1C(F)(F)F)c1nc2cccc(Cl)c2c(=O)n1-c1ccccc1 | 1200 | 340 | 1.8 nM | 560 | 9.83 mL/min/kg | 2 mL/min/kg |
| C[C@H](Nc1nc(N)nc(N)c1C#N)c1nc2cccc(Cl)c2c(=O)n1-c1cccc(C#N)c1 | 1700 | 340 | 1.9 nM | 90 | – | – |
| Cc1c(N)ncnc1N[C@@H](C)c1nc2cccc(Cl)c2c(=O)n1-c1ccccc1 | 700 | 380 | 14 nM | 700 | 12.2 mL/min/kg | 4.17 mL/min/kg |
